Tests used:
Conditions in all cases: stereoisomer not certain
[1] = molecular target: T1, OR1A1 (Homo sapiens) (UniProt Q9P1Q5)
T1 sequence (whole entry): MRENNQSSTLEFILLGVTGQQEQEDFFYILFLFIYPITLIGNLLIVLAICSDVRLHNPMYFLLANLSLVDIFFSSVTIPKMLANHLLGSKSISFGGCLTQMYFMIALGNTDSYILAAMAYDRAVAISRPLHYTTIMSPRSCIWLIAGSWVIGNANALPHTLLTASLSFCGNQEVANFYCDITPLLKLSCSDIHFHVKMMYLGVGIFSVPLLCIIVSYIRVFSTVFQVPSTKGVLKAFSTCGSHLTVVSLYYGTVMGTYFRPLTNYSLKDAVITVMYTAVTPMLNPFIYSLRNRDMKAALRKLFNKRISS
Method in brief: (§1)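 Each receptor–molecule pair is labelled responsive or non-responsive (inactive) according to whether the original authors judged the measured signal statistically different from baseline. The data were taken from the main text and supplementary material of published papers and checked for typos and inconsistencies. Assay methods differed by source, with transient luciferase assays in mammalian cell lines being common.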

[2] = molecular target: T2, OR13H1 (Homo sapiens) (UniProt Q8NG92)
T2 sequence (whole entry): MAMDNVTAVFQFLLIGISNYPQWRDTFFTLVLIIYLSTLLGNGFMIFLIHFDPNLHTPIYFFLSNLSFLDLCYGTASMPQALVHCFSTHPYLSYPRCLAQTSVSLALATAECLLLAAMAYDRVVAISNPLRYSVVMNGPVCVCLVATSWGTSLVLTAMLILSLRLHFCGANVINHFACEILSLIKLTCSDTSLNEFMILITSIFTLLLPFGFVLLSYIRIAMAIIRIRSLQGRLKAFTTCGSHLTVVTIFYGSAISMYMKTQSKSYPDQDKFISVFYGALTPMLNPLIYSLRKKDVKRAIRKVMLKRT
Method in brief: as §1

[3] = molecular target: T3, OR13J1 (Homo sapiens) (UniProt Q8NGT2)
T3 sequence (whole entry): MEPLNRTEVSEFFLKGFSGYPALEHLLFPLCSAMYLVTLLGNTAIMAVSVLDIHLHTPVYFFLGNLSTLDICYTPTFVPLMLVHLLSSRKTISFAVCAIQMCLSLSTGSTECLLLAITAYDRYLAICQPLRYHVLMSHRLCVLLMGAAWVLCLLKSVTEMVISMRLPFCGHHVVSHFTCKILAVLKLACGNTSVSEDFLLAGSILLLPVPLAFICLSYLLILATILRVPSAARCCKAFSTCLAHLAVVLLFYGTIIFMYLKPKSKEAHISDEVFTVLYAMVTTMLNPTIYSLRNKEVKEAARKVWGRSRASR
Method in brief: as §1

[4] = molecular target: T4, OR14A16 (Homo sapiens) (UniProt Q8NHC5)
T4 sequence (whole entry): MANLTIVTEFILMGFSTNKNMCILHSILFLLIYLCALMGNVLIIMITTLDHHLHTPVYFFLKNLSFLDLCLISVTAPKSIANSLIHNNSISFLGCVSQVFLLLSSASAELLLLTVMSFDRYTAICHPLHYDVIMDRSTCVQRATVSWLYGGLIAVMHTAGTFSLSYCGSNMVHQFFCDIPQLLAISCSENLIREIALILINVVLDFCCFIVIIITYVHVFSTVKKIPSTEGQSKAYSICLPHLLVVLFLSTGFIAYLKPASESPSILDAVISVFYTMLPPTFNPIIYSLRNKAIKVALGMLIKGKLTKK
Method in brief: as §1

[5] = molecular target: T5, OR14A2 (Homo sapiens) (UniProt Q96R54)
T5 sequence (whole entry): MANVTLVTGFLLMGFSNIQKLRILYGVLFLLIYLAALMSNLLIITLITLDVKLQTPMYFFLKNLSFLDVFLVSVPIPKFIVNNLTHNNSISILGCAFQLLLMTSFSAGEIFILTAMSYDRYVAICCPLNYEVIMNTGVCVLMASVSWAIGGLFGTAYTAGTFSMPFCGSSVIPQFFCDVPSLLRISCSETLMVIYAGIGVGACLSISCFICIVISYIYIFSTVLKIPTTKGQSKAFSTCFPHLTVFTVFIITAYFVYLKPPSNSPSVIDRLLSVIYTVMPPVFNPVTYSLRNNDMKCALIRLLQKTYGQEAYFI
Method in brief: as §1

[6] = molecular target: T6, OR14C36 (Homo sapiens) (UniProt Q8NHC7)
T6 sequence (whole entry): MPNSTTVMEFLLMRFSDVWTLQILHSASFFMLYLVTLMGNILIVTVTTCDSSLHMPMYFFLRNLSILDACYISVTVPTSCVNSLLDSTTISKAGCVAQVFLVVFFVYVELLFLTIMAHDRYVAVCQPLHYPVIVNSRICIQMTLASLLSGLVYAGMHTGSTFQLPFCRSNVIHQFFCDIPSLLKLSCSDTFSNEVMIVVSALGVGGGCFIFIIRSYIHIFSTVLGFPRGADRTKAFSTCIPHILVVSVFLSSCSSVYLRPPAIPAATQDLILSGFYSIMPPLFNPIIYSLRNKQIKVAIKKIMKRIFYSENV
Method in brief: as §1

[7] = molecular target: T7, OR14I1 (Homo sapiens) (UniProt A6ND48)
T7 sequence (whole entry): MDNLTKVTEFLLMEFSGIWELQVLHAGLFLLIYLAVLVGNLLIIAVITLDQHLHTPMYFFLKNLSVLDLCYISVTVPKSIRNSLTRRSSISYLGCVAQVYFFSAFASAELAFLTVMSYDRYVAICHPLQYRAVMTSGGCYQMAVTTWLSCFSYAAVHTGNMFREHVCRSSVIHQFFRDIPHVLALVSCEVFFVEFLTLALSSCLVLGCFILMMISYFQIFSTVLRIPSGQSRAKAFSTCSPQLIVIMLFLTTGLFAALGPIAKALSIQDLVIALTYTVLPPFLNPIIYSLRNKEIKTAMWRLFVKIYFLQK
Method in brief: as §1

[8] = molecular target: T8, OR14J1 (Homo sapiens) (UniProt Q9UGF5)
T8 sequence (whole entry): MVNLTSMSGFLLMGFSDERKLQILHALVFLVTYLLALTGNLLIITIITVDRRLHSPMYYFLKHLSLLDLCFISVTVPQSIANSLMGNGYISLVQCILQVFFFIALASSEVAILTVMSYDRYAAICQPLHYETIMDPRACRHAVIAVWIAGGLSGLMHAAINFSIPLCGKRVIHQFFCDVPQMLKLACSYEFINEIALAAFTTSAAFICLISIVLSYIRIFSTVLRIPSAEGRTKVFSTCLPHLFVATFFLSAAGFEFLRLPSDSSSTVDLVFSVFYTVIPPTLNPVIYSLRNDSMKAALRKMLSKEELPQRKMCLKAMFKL
Method in brief: as §1

[9] = molecular target: T9, OR14K1 (Homo sapiens) (UniProt Q8NGZ2)
T9 sequence (whole entry): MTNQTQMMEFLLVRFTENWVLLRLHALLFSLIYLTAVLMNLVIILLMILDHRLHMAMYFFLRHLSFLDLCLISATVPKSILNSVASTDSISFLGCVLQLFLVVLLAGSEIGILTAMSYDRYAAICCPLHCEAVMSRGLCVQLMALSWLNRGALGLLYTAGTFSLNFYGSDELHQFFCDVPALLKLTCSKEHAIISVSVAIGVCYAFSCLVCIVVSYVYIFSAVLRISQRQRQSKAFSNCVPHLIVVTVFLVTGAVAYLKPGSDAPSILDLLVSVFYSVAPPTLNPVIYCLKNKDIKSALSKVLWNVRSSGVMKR
Method in brief: as §1

[10] = system: OR1A1 A154T N155S
Method in brief: as §1
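Further: active if original authors judged signal statistically different from baseline.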

COC(=O)C=Cc1ccccc1
odorant receptor agonist call [1]: inactive

COc1ccc2ccc(=O)oc2c1
odorant receptor agonist call [1]: inactive

C=CC(=C)CCC=C(C)C
odorant receptor agonist call [1]: inactive

CC1CCCCCCCCCCCCC(=O)C1 (configuration not stated)
odorant receptor agonist call [2]: inactive | odorant receptor agonist call [3]: inactive | odorant receptor agonist call [4]: inactive | odorant receptor agonist call [5]: inactive | odorant receptor agonist call [6]: inactive | odorant receptor agonist call [7]: inactive | odorant receptor agonist call [8]: inactive | odorant receptor agonist call [9]: inactive | odorant receptor agonist call [1]: active

CCC(S)C(C)CO (configuration not stated)
odorant receptor agonist call [2]: inactive | odorant receptor agonist call [3]: inactive | odorant receptor agonist call [4]: inactive | odorant receptor agonist call [5]: inactive | odorant receptor agonist call [6]: inactive | odorant receptor agonist call [7]: inactive | odorant receptor agonist call [8]: inactive | odorant receptor agonist call [9]: inactive | odorant receptor agonist call [1]: inactive

CC(=O)c1c(C)c([N+](=O)[O-])c(C(C)(C)C)c([N+](=O)[O-])c1C
odorant receptor agonist call [2]: inactive | odorant receptor agonist call [3]: inactive | odorant receptor agonist call [4]: inactive | odorant receptor agonist call [5]: inactive | odorant receptor agonist call [6]: inactive | odorant receptor agonist call [7]: inactive | odorant receptor agonist call [8]: inactive | odorant receptor agonist call [9]: inactive | odorant receptor agonist call [1]: inactive

CCc1ncc(C)nc1CC
odorant receptor agonist call [1]: inactive

CC1=C(O)C(=O)OC1C (configuration not stated)
odorant receptor agonist call [2]: inactive | odorant receptor agonist call [3]: inactive | odorant receptor agonist call [4]: inactive | odorant receptor agonist call [5]: inactive | odorant receptor agonist call [6]: inactive | odorant receptor agonist call [7]: inactive | odorant receptor agonist call [8]: inactive | odorant receptor agonist call [9]: inactive | odorant receptor agonist call [1]: inactive

CCCCCCCCCC(=O)[O-].[H+]
odorant receptor agonist call [1]: inactive

CCCCCCC(=O)[O-].[H+]
odorant receptor agonist call [1]: inactive

Cc1cccc(O)c1
odorant receptor agonist call [1]: inactive

CC1=C(O)C(=O)C(C)O1 (configuration not stated)
odorant receptor agonist call [2]: inactive | odorant receptor agonist call [3]: inactive | odorant receptor agonist call [4]: inactive | odorant receptor agonist call [5]: inactive | odorant receptor agonist call [6]: inactive | odorant receptor agonist call [7]: inactive | odorant receptor agonist call [8]: inactive | odorant receptor agonist call [9]: inactive | odorant receptor agonist call [1]: inactive

CC(CO)CS (configuration not stated)
odorant receptor agonist call [2]: inactive | odorant receptor agonist call [3]: inactive | odorant receptor agonist call [4]: inactive | odorant receptor agonist call [5]: inactive | odorant receptor agonist call [6]: inactive | odorant receptor agonist call [7]: inactive | odorant receptor agonist call [8]: active | odorant receptor agonist call [9]: inactive | odorant receptor agonist call [1]: inactive

CCCCC(CC)CCC(=O)O (configuration not stated)
odorant receptor agonist call [1]: inactive

C=CC(O)CCCCC (configuration not stated)
odorant receptor agonist call [1]: active

CCCCCCC=CCCC=O
odorant receptor agonist call [2]: inactive | odorant receptor agonist call [3]: inactive | odorant receptor agonist call [4]: inactive | odorant receptor agonist call [5]: inactive | odorant receptor agonist call [6]: inactive | odorant receptor agonist call [7]: inactive | odorant receptor agonist call [8]: inactive | odorant receptor agonist call [9]: inactive | odorant receptor agonist call [1]: inactive

CCCCCC(=O)CC
odorant receptor agonist call [1]: active

CC(=O)OCCc1ccccc1
odorant receptor agonist call [1]: active

CCCC(S)CCOC(C)=O (configuration not stated)
odorant receptor agonist call [2]: inactive | odorant receptor agonist call [3]: inactive | odorant receptor agonist call [4]: inactive | odorant receptor agonist call [5]: inactive | odorant receptor agonist call [6]: inactive | odorant receptor agonist call [7]: inactive | odorant receptor agonist call [8]: inactive | odorant receptor agonist call [9]: inactive | odorant receptor agonist call [1]: active

CCO
odorant receptor agonist call [1]: inactive

CC(C)=CCCC(C)=CCCC(C)=CCO
odorant receptor agonist call [1]: inactive

CCCCCC(S)C(C)CO (configuration not stated)
odorant receptor agonist call [2]: inactive | odorant receptor agonist call [3]: inactive | odorant receptor agonist call [4]: inactive | odorant receptor agonist call [5]: inactive | odorant receptor agonist call [6]: inactive | odorant receptor agonist call [7]: inactive | odorant receptor agonist call [8]: inactive | odorant receptor agonist call [9]: inactive | odorant receptor agonist call [1]: inactive

CCC1OC(C)=C(O)C1=O (configuration not stated)
odorant receptor agonist call [2]: inactive | odorant receptor agonist call [3]: inactive | odorant receptor agonist call [4]: inactive | odorant receptor agonist call [5]: inactive | odorant receptor agonist call [6]: inactive | odorant receptor agonist call [7]: inactive | odorant receptor agonist call [8]: inactive | odorant receptor agonist call [9]: inactive | odorant receptor agonist call [1]: inactive

CCC=CCCCCCC=O
odorant receptor agonist call [1]: active

C=C1CCC2CC1C2(C)C (configuration not stated)
odorant receptor agonist call [1]: inactive

CCCCCC=CCCC=O
odorant receptor agonist call [1]: active

CC1=NC(C)C(C)S1 (configuration not stated)
odorant receptor agonist call [2]: inactive | odorant receptor agonist call [3]: inactive | odorant receptor agonist call [4]: inactive | odorant receptor agonist call [5]: inactive | odorant receptor agonist call [6]: inactive | odorant receptor agonist call [7]: inactive | odorant receptor agonist call [8]: inactive | odorant receptor agonist call [9]: inactive | odorant receptor agonist call [1]: inactive

CSCCCO
odorant receptor agonist call [1]: inactive

CCCCCC(=O)C(C)C(C)=O (configuration not stated)
odorant receptor agonist call [2]: inactive | odorant receptor agonist call [3]: inactive | odorant receptor agonist call [4]: inactive | odorant receptor agonist call [5]: inactive | odorant receptor agonist call [6]: inactive | odorant receptor agonist call [7]: inactive | odorant receptor agonist call [8]: inactive | odorant receptor agonist call [9]: inactive | odorant receptor agonist call [1]: active

CCC1OC(=O)C(O)=C1C (configuration not stated)
odorant receptor agonist call [2]: inactive | odorant receptor agonist call [3]: inactive | odorant receptor agonist call [4]: inactive | odorant receptor agonist call [5]: inactive | odorant receptor agonist call [6]: inactive | odorant receptor agonist call [7]: inactive | odorant receptor agonist call [8]: inactive | odorant receptor agonist call [9]: inactive | odorant receptor agonist call [1]: inactive

CCCCCCC=CC=O
odorant receptor agonist call [1]: inactive

OCCc1ccccc1
odorant receptor agonist call [1]: inactive

CCCCC(=O)O
odorant receptor agonist call [1]: inactive

Cc1cnc(C)c(C)n1
odorant receptor agonist call [2]: inactive | odorant receptor agonist call [3]: inactive | odorant receptor agonist call [4]: inactive | odorant receptor agonist call [5]: inactive | odorant receptor agonist call [6]: inactive | odorant receptor agonist call [7]: inactive | odorant receptor agonist call [8]: inactive | odorant receptor agonist call [9]: inactive | odorant receptor agonist call [1]: inactive

CCCCC(S)C(C)CO (configuration not stated)
odorant receptor agonist call [2]: inactive | odorant receptor agonist call [3]: inactive | odorant receptor agonist call [4]: inactive | odorant receptor agonist call [5]: inactive | odorant receptor agonist call [6]: inactive | odorant receptor agonist call [7]: inactive | odorant receptor agonist call [8]: inactive | odorant receptor agonist call [9]: inactive | odorant receptor agonist call [1]: inactive

C=CC(=O)CC
odorant receptor agonist call [1]: inactive

CC(C)=CCCC(C)CCO (configuration not stated)
odorant receptor agonist call [10]: active

— the M2OR odorant receptor database
